From ChEMBL document CHEMBL5260806, “Hydrogen peroxide activated quinone methide precursors with enhanced DNA cross-linking capability and cytotoxicity towards cancer cells” (Eur J Med Chem, 2017)
The source made the active and inactive calls. No cut-off for these calls is given here.

Tests used:
COLO 205 = test: Anticancer activity against human COLO 205 cells assessed as cell growth inhibition at 10 uM incubated for 48 hrs by sulforhodamine B assay; format: functional; conditions: read-out: GI
Summary of the method: (§1)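 NCI-60 screen: cell lines grown in RPMI 1640 with 5% FBS and 2 mM L-glutamine, plated in 96-well plates at 5,000–40,000 cells/well depending on doubling time. Each line has one single-dose arm at 10 µM and one dose-response arm giving GI50.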

RPMI-8226 = test: Anticancer activity against human RPMI-8226 cells assessed as cell growth inhibition at 10 uM incubated for 48 hrs by sulforhodamine B assay; format: functional; conditions: read-out: GI
Summary of the method: (§2)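 NCI DTP 60-cell-line screen run at National Cancer Institute. Cells grown in RPMI 1640 with 5% fetal bovine serum and 2 mM L-glutamine, seeded at 5,000–40,000 cells/well depending on doubling time. Single-dose screen at 10 µM gives growth percentage; dose-response series gives GI50.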

CAKI-1 [1] = test: Anticancer activity against human CAKI-1 cells assessed as cell growth inhibition incubated for 48 hrs by sulforhodamine B assay; format: functional; summary of the method: as §1
HT-29 = test: Anticancer activity against human HT-29 cells assessed as cell growth inhibition at 10 uM incubated for 48 hrs by sulforhodamine B assay; format: functional; conditions: read-out: GI; summary of the method: as §1
NCI-H23 [2] = test: Anticancer activity against human NCI-H23 cells assessed as cell growth inhibition at 10 uM incubated for 48 hrs by sulforhodamine B assay; format: functional; conditions: read-out: GI; summary of the method: as §2
OVCAR-3 = test: Anticancer activity against human OVCAR-3 cells assessed as cell growth inhibition incubated for 48 hrs by sulforhodamine B assay; format: functional; summary of the method: as §2
TK-10 = test: Anticancer activity against human TK-10 cells assessed as cell growth inhibition at 10 uM incubated for 48 hrs by sulforhodamine B assay; format: functional; conditions: read-out: GI
MDA-MB-435 = test: Anticancer activity against human MDA-MB-435 cells assessed as cell growth inhibition at 10 uM incubated for 48 hrs by sulforhodamine B assay; format: functional; conditions: read-out: GI; summary of the method: as §2
SF-539 = test: Anticancer activity against human SF-539 cells assessed as cell growth inhibition incubated for 48 hrs by sulforhodamine B assay; format: functional; summary of the method: as §2
MOLT-4 = test: Anticancer activity against human MOLT-4 cells assessed as cell growth inhibition incubated for 48 hrs by sulforhodamine B assay; format: functional; summary of the method: as §2
MDA-MB-231 = test: Anticancer activity against human MDA-MB-231 cells assessed as cell growth inhibition incubated for 48 hrs by sulforhodamine B assay; format: functional; summary of the method: as §2
[3] = Toxicity in healthy human lymphocytes assessed as reduction in cell viability at 10 uM after 24 hrs by Annexin/PI staining based fluorescence assay; conditions: lymphocyte
Summary of the method: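 Normal donor lymphocytes (n=2) isolated from peripheral blood by Ficoll-hypaque, in RPMI with 10% autologous plasma. Exposed to 10 µM for 24 h; % viable cells by annexin/PI binding.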

EKVX = test: Anticancer activity against human EKVX cells assessed as cell growth inhibition incubated for 48 hrs by sulforhodamine B assay; format: functional; summary of the method: as §1
Hs-578T = test: Anticancer activity against human Hs-578T cells assessed as cell growth inhibition at 10 uM incubated for 48 hrs by sulforhodamine B assay; format: functional; conditions: read-out: GI; summary of the method: as §1
T47D = test: Anticancer activity against human T47D cells assessed as cell growth inhibition at 10 uM incubated for 48 hrs by sulforhodamine B assay; format: functional; conditions: read-out: GI
UACC-62 = test: Anticancer activity against human UACC-62 cells assessed as cell growth inhibition at 10 uM incubated for 48 hrs by sulforhodamine B assay; format: functional; conditions: read-out: GI
CAKI-1 [4] = test: Anticancer activity against human CAKI-1 cells assessed as cell growth inhibition at 10 uM incubated for 48 hrs by sulforhodamine B assay; format: functional; conditions: read-out: GI; summary of the method: as §1
SN12C [5] = test: Anticancer activity against human SN12C cells assessed inhibition of cell growth after 48 hrs by CellTiter-Glo luminescent assay; format: functional, cell-based
Summary of the method: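 Renal lines grown in RPMI 1640 with 5% FBS and 2 mM L-glutamine, seeded into 384-well plates at 5,000–10,000 cells/well, held 2–3 h at 37 °C, 5% CO2. DMSO stocks (20 mM) serially halved ten times and added at 1:100. Cells exposed 48 h at 37 °C; CellTiter-Glo added, 10 min at room temperature, luminescence read.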

NCI-H322M = test: Anticancer activity against human NCI-H322M cells assessed as cell growth inhibition incubated for 48 hrs by sulforhodamine B assay; format: functional; summary of the method: as §2
IGROV-1 = test: Anticancer activity against human IGROV-1 cells assessed as cell growth inhibition incubated for 48 hrs by sulforhodamine B assay; format: functional; summary of the method: as §1
BT-549 = test: Anticancer activity against human BT-549 cells assessed as cell growth inhibition incubated for 48 hrs by sulforhodamine B assay; format: functional; summary of the method: as §1
UO-31 = test: Anticancer activity against human UO-31 cells assessed as cell growth inhibition incubated for 48 hrs by sulforhodamine B assay; format: functional
DNA = test: Induction of [32P]-labeled 49-mer oligonucleotide duplex DNA 25 (unknown origin) interstrand cross-linking at 2 mM for 24 hrs without H2O2 by PAGE; format: functional
OVCAR-5 = test: Anticancer activity against human OVCAR-5 cells assessed as cell growth inhibition at 10 uM incubated for 48 hrs by sulforhodamine B assay; format: functional; conditions: read-out: GI; summary of the method: as §2
RXF 393 = test: Anticancer activity against human RXF 393 cells assessed as cell growth inhibition at 10 uM incubated for 48 hrs by sulforhodamine B assay; format: functional; conditions: read-out: GI; summary of the method: as §2
SNB-75 [6] = test: Anticancer activity against human SNB-75 cells assessed as cell growth inhibition incubated for 48 hrs by sulforhodamine B assay; format: functional
NCI-H23 [7] = test: Anticancer activity against human NCI-H23 cells assessed as cell growth inhibition incubated for 48 hrs by sulforhodamine B assay; format: functional; summary of the method: as §2
CLL cell = test: Induction of DNA damage in chronic lymphocytic leukemia patient lymphocytes assessed as gamma-H2Ax phosphorylation at Ser139 residue at 10 uM after 24 hrs by FITC-staining based flow cytometry; format: functional; conditions: Homo sapiens
Summary of the method: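 Patient CLL lymphocytes, Ficoll-hypaque isolated, in RPMI with 10% autologous plasma, untreated or exposed to 10 µM for 24 h. Cells washed in PBS, fixed in ice-cold 70% ethanol and held at −20 °C. Then permeabilised, stained with FITC anti-H2AX Ser139 antibody and read by flow cytometry.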

SN12C [8] = test: Anticancer activity against human SN12C cells assessed as cell growth inhibition at 10 uM incubated for 48 hrs by sulforhodamine B assay; format: functional; conditions: read-out: GI
SNB-19 = test: Anticancer activity against human SNB-19 cells assessed as cell growth inhibition at 10 uM incubated for 48 hrs by sulforhodamine B assay; format: functional; conditions: read-out: GI
SNB-75 [9] = test: Anticancer activity against human SNB-75 cells assessed as cell growth inhibition at 10 uM incubated for 48 hrs by sulforhodamine B assay; format: functional; conditions: read-out: GI
NCI-H226 = test: Anticancer activity against human NCI-H226 cells assessed as cell growth inhibition incubated for 48 hrs by sulforhodamine B assay; format: functional; summary of the method: as §2
HCT-116 = test: Anticancer activity against human HCT-116 cells assessed as cell growth inhibition incubated for 48 hrs by sulforhodamine B assay; format: functional; summary of the method: as §1
NCI/ADR-RES [10] = test: Anticancer activity against human NCI/ADR-RES cells assessed as cell growth inhibition at 10 uM incubated for 48 hrs by sulforhodamine B assay; format: functional; conditions: read-out: GI; summary of the method: as §2
NCI/ADR-RES [11] = test: Anticancer activity against human NCI/ADR-RES cells assessed as cell growth inhibition incubated for 48 hrs by sulforhodamine B assay; format: functional; summary of the method: as §2
MCF7 = test: Anticancer activity against human MCF7 cells assessed as cell growth inhibition at 10 uM incubated for 48 hrs by sulforhodamine B assay; format: functional; conditions: read-out: GI; summary of the method: as §2

GI50 (OVCAR-3): 2 µM
GI50 (MOLT-4): 2 µM
GI50 (MDA-MB-231): 2 µM
GI50 (NCI-H322M): 2 µM
GI50 (BT-549): 2 µM
GI50 (NCI-H23 [7]): 2 µM
GI50 (NCI-H226): 2 µM
GI50 (HCT-116): 2 µM
Compound: COc1cc(CBr)c(B2OC(C)(C)C(C)(C)O2)c(CBr)c1
inhibition of growth at 10 µM (COLO 205): < 50%
inhibition of growth at 10 µM (RPMI-8226): < 50%
GI50 (CAKI-1 [1]): 2 µM
inhibition of growth at 10 µM (HT-29): < 50%
inhibition of growth at 10 µM (NCI-H23 [2]): < 50%
inhibition of growth at 10 µM (TK-10): < 50%
inhibition of growth at 10 µM (MDA-MB-435): < 50%
GI50 (SF-539): 2 µM
Activity [3]: Non-Toxic
GI50 (EKVX): 2 µM
inhibition of growth at 10 µM (Hs-578T): < 50%
inhibition of growth at 10 µM (T47D): < 50%
inhibition of growth at 10 µM (UACC-62): < 50%
inhibition of growth at 10 µM (CAKI-1 [4]): < 50%
IC50 (SN12C [5]): 18.6 µM
GI50 (IGROV-1): 2 µM
GI50 (UO-31): 2 µM
Activity (DNA): 0%
inhibition of growth at 10 µM (OVCAR-5): < 50%
inhibition of growth at 10 µM (RXF 393): < 50%
GI50 (SNB-75 [6]): 2 µM
Activity (CLL cell): Active
inhibition of growth at 10 µM (SN12C [8]): < 50%
inhibition of growth at 10 µM (SNB-19): < 50%
inhibition of growth at 10 µM (SNB-75 [9]): < 50%
inhibition of growth at 10 µM (NCI/ADR-RES [10]): < 50%
GI50 (NCI/ADR-RES [11]): 2 µM
inhibition of growth at 10 µM (MCF7): < 50%
